Tests used:
[1] = biological target: T1, Arachidonate 5-lipoxygenase (Bos taurus, UniProt Q9BEG3); test: Inhibition of 5-lipoxygenase in bovine PMNL cell assay.; format: cell-based
T1 sequence (Q9BEG3 whole entry): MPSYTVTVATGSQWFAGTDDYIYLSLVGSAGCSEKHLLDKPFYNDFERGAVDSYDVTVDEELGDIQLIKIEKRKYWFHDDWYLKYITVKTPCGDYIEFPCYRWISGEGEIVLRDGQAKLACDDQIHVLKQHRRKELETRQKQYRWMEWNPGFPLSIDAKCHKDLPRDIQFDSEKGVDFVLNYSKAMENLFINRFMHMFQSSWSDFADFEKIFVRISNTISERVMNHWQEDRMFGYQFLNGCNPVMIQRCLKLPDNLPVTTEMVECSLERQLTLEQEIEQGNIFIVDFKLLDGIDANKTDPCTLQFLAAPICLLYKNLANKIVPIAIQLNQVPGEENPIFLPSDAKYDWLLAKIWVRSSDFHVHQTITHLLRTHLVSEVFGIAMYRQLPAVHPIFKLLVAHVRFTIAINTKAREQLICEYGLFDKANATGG
Outline: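 Intact polymorphonuclear leukocytes isolated from fresh bovine blood by ficoll gradient centrifugation. Cells incubated with test compound, then stimulated with Ca-ionophore A 23187. IC50 taken as the average of at least two determinations.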

Cyclooxygenase = biological target: T2, Cyclooxygenase (Bos taurus, UniProt O62664+O62698); test: Inhibition of Prostaglandin G/H synthase in bovine thrombocyte intact cell assay.
T2 sequence (O62664 whole entry): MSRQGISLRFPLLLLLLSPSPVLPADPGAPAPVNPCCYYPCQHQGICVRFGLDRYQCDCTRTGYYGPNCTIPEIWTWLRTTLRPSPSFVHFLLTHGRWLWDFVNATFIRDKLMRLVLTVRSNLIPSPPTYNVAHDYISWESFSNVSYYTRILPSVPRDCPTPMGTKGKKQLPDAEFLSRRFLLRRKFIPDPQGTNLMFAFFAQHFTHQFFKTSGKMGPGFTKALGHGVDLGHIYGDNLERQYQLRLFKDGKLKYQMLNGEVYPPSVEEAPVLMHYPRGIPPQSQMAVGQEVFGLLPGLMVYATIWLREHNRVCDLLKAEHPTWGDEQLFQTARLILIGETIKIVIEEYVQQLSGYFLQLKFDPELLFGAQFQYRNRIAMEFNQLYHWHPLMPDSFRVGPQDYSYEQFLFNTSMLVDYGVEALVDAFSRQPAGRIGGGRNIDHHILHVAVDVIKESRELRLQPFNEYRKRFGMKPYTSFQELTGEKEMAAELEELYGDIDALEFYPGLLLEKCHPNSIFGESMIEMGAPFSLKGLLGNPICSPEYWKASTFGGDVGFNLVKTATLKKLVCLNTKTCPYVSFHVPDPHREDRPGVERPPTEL
T2 sequence (O62698 whole entry): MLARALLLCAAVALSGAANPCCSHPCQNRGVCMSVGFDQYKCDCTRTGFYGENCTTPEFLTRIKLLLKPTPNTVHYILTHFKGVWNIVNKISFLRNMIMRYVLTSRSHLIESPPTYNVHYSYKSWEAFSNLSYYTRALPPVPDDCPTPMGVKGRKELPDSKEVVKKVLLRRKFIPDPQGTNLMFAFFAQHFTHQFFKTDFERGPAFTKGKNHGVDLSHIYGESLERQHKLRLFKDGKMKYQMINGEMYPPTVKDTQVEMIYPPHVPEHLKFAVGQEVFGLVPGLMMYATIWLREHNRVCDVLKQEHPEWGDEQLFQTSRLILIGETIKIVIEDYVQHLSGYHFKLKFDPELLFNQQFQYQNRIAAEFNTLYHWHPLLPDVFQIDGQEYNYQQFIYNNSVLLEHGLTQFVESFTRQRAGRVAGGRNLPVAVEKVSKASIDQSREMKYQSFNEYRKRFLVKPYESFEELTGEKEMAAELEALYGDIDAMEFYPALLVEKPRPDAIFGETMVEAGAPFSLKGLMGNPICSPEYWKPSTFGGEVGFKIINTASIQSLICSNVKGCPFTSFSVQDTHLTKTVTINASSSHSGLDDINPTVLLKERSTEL
Outline: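 Intact thrombocytes isolated from fresh bovine blood by ficoll gradient centrifugation. Cells incubated with test compound, then stimulated with Ca-ionophore A 23187. IC50 taken as the average of at least two determinations.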

[2] = biological target: T3, Polyunsaturated fatty acid 5-lipoxygenase (Homo sapiens, UniProt P09917); test: Inhibition of human 5-lipoxygenase in human cells; format: cell-based
T3 sequence (P09917 whole entry): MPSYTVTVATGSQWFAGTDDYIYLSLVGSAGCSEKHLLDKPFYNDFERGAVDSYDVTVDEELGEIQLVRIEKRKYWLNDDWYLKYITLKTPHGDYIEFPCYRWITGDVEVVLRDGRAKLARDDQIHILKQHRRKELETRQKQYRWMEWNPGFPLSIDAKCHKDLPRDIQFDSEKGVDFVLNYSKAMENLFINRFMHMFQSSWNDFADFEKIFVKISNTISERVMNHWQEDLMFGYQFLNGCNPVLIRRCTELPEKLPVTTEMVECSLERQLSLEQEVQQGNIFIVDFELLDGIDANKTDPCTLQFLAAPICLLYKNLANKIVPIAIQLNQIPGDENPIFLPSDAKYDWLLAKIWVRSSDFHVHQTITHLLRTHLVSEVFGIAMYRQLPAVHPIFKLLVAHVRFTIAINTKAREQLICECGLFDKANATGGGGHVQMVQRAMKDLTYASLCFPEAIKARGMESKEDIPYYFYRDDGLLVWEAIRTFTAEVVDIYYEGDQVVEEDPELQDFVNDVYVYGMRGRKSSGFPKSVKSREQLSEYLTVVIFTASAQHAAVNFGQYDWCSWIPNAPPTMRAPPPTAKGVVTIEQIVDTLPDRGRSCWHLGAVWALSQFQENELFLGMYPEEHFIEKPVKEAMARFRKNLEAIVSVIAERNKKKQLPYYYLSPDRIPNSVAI
Outline: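 Intact PMNL isolated by Ficoll gradient centrifugation from fresh human blood; cells incubated with test compound, then stimulated with Ca-ionophore A 23187; 5-LO inhibition expressed as IC50.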

IC50 [1] | IC50 (Cyclooxygenase) | IC50 [2] | SMILES
6000 nM | 1000 nM |  | CC1(C)Cc2c(-c3ccccc3)c(-c3ccc(N)cc3)c(CC(=O)O)n2C1
1500 nM | 30 nM |  | CC1(C)Cc2c(-c3ccccc3)c(-c3ccc([N+](=O)[O-])cc3)c(CC(=O)O)n2C1
> 10000 nM | 3200 nM |  | CC1(C)Cc2c(-c3ccccc3)c(-c3ccc(F)cc3)c(CC(=O)O)n2C1
7700 nM | 1600 nM |  | CC1(C)Cc2c(-c3ccccc3)c(-c3ccc(O)cc3)c(CC(=O)O)n2C1
240 nM | 100 nM |  | COc1ccc(-c2c(-c3ccccc3)c3n(c2CC(=O)O)CC(C)(C)C3)cc1
5200 nM | 3400 nM |  | CC1(C)Cc2c(-c3ccc(Cl)cc3)c(-c3ccccc3)c(CC(=O)O)n2C1
180 nM | 20000 nM |  | CC1(C)Cc2c(-c3ccccc3)c(-c3ccc(C(C)(C)C)cc3)c(CC(=O)O)n2C1
180 nM | 210 nM | 230 nM | CC1(C)Cc2c(-c3ccccc3)c(-c3ccc(Cl)cc3)c(CC(=O)O)n2C1 [LICOFELONE]

The next lines start with the molecule.

SMILES | IC50 [1] | IC50 (Cyclooxygenase) | IC50 [2]
O=C(O)Cc1c(-c2ccc(Cl)cc2)c(-c2ccccc2)c2n1CCC2 | 1600 nM | 2000 nM | 
CC(=O)Nc1ccc(-c2c(-c3ccccc3)c3n(c2CC(=O)O)CC(C)(C)C3)cc1 | 10000 nM | 800 nM | 
CC1(C)Cc2c(-c3ccccc3)c(-c3cccc(Cl)c3)c(CC(=O)O)n2C1 | 1700 nM | 3600 nM | 
CC1(C)Cc2c(-c3ccccc3)c(-c3ccc(Cl)c(Cl)c3)c(CC(=O)O)n2C1 | 1700 nM | 4500 nM | 
CC1(C)Cc2c(-c3ccccc3)c(-c3ccc(Cl)c(Cl)c3Cl)c(CC(=O)O)n2C1 | 1800 nM | 12000 nM | 
CC1(C)Cc2c(-c3ccccc3)c(-c3ccccc3)c(CC(=O)O)n2C1 | 4000 nM | 100 nM | 
CC1(C)Cc2c(-c3ccccc3)c(-c3ccc(Oc4ccccc4)cc3)c(CC(=O)O)n2C1 | 1600 nM | 2000 nM | 
CC1(C)Cc2c(-c3ccccc3)c(-c3cc(Cl)ccc3Cl)c(CC(=O)O)n2C1 | 4300 nM | 12000 nM | 
CC1(C)Cc2c(-c3ccccc3)c(-c3ccc(Cl)cc3Cl)c(CC(=O)O)n2C1 | 2100 nM | 18000 nM | 
CC1(C)Cc2c(-c3ccccc3)c(-c3ccccc3Cl)c(CC(=O)O)n2C1 | 4400 nM | 61000 nM | 
